viability, differential viability (reversal) and inhibition data for 20 compounds are collected here from PubChem BioAssay.

A short description of test [1]: HUVEC growth inhibition – cell-based, human, primary screen (AID 575;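 active = viability at or below 30% in both replicate assays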;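 also: 100% = median of untreated cell wells with 0.1% DMSO on each plate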). The note with it: HUVEC proliferation, CellTiter-Glo luminescence, 72 h; at 10 µM; stronger effect = lower value. The procedure, abridged: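 System: primary human umbilical vein endothelial cells; Quantity: 1250 endothelial cells in each well; Buffer or medium: supplemented EBM, 2% fetal bovine serum; Doses: one dose, 10 µM final, 0.1% DMSO; Incubation: 72 h compound incubation; Technique: ATP-based CellTiter-Glo luminescent read; Evaluation: percent of median DMSO-control luminescence; Controls: vehicle and MePR control wells.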

Test [2] in a line: H69AR cell proliferation blockers – human, duplicate replicates, primary screen (AID 580).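 Also: 100% = mean luminescence of untreated wells and 0% = no signal.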 The note with it: H69AR lung tumor cells viability, ATP luminescence, 72 h; at 10 µM; stronger effect = lower value.
Test [3] is described as follows: MRP1 drug-resistance reversers in H69AR cells – cell-based, doxorubicin co-treatment, pilot screen (AID 601;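 active = viability loss from added drug above about 55%, and viability with drug at most 40%, in both replicates, limit read from the data, passing the limit was not always enough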). The note with it: CellTiter-Glo, 72 h, at 10 µM; for differential viability (reversal): stronger effect = higher value. A general note: In ATP-based viability assays light output follows the ATP content of the culture.
The nature of test [4]: yeast transport mutant growth inhibition pilot in 384-well plates, post-Golgi transport modulator project (AID 636; in the data active = inhibition above about 31%). The settings on record: absorbance 615 nm, about 18 h, stronger effect = higher value.
Test [5] can be described thus: growth suppression of yeast trafficking mutant, preliminary HTS, modulators of trafficking downstream of Golgi apparatus project, 1536-format plate, OD 615 nm (AID 637; in the data active = inhibition above about 30%). The settings on record: yeast transport mutant growth, absorbance 615 nm, 18 h; stronger effect = higher value.
The mark [6] stands for this setting: H69AR cells + 2 uM doxorubicin, measured here: viability with 2 uM doxorubicin, stronger effect = lower value.
Setting [7] is: H69AR cells, compound alone cytotoxicity.

Calls of active or inactive are those of the source.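 The calls were made as follows, unless noted: active = viability at or under a set limit in both replicates, limit being median viability minus 3 SD (cut at about 48% in these data, passing the limit was not always enough); inconclusive = at or under the limit in just one replicate; inactive = at or above the limit in both replicates.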

For orientation: viability means a read-out of living cells in per cent, often relative to untreated cells. A word on the inhibition: it is the relative decrease from the control value, in per cent. Turning to `CCCC(CCC)n1[nH]c(=O)c2c(C)cc(C)nc21`, the viability is 108% (inactive) in test [1], 104% (inactive) in test [2], 103% in test [3] (setting [6]) and 104% in test [3] (setting [7]). Further, the differential viability (reversal) in test [3] (H69AR cells + 2 uM doxorubicin) is 1.53% (inactive). Moreover, the inhibition in test [4] was 0.26% (inactive); in test [5], -3.17% (inactive).

On to `Cn1c(=O)c2ccccc2n(Cc2ccccc2F)c1=O`, for which the viability was 101% (inactive) in test [1], 85.2% (inactive) in test [2], 90.8% in test [3] (setting [6]) and 85.2% in test [3] (setting [7]). The differential viability (reversal) in test [3] (H69AR cells + 2 uM doxorubicin) was -5.55% (inactive). Further, the inhibition in test [4] was -0.66% (inactive); in test [5], 1.75% (inactive).

Consider `C=CCn1c(SCC(=O)NCC2CCCO2)nnc1C1CCCCC1` (stereo not given), for which the viability in test [1] is 104% (inactive); in test [2] it was 97.5% (inactive); in test [3] (setting [6]) it was 87.8%; in test [3] (setting [7]), 97.5%. In addition, in test [3] (H69AR cells + 2 uM doxorubicin), the differential viability (reversal) is 9.64% (inactive). Moreover, the results for the inhibition in test [4] and in test [5] were -6.88% (inactive) and -0.32% (inactive), respectively.

On to `CCOC(=O)Cc1nnc(NC(=O)CSc2nnc3c4ccccc4n(C(C)C)c3n2)s1`, for which the viability was 83.9% (inactive) in test [1], 75.6% (inactive) in test [2], 74.9% in test [3] (setting [6]) and 75.6% in test [3] (setting [7]). Also, the differential viability (reversal) in test [3] (H69AR cells + 2 uM doxorubicin) was 0.7% (inactive). Further, the inhibition in test [4] is -0.91% (inactive); in test [5] it was -1.43% (inactive).

Take `CC1(C)NC(=O)N(CC(O)CN2CCCCC2)C1=O` (stereo not given): the viability was 105% (inactive) in test [1], 93.1% (inactive) in test [2], 96% in test [3] (setting [6]) and 93.1% in test [3] (setting [7]). In test [3] (H69AR cells + 2 uM doxorubicin), the differential viability (reversal) is -2.85% (inactive). The figures for the inhibition in test [4] and in test [5] were -3.73% (inactive) and -4.92% (inactive), respectively.

Turning to `Cc1cc(C)c2c(N)c(C(=O)c3ccccc3)oc2n1`, the viability was 80.2% (inactive) in test [1], 90.4% (inactive) in test [2], 92.1% in test [3] (setting [6]) and 90.4% in test [3] (setting [7]). Moreover, in test [3] (H69AR cells + 2 uM doxorubicin), the differential viability (reversal) is -1.71% (inactive). For the same compound, the results for the inhibition in test [4] and in test [5] were -7.6% (inactive) and 2.22% (inactive), respectively.

For `c1ccc2c(c1)C(=Nn1cnnc1)c1ccccc1-2`, the viability in test [1] is 92.3% (inactive); in test [2], 92.4% (inactive); in test [3] (setting [6]), 96.7%; in test [3] (setting [7]) it was 92.4%. The differential viability (reversal) in test [3] (H69AR cells + 2 uM doxorubicin) is -4.35% (inactive). In addition, the inhibition in test [4] was -0.39% (inactive); in test [5] it was -3.02% (inactive).

As to `CC(=O)c1cccc(NS(=O)(=O)c2ccc3c(c2)oc(=O)n3C)c1`, the viability in test [1] is 92.4% (inactive); in test [2] it was 106% (inactive); in test [3] (setting [6]), 96.7%; in test [3] (setting [7]) it was 106%. Also, the differential viability (reversal) in test [3] (H69AR cells + 2 uM doxorubicin) was 8.94% (inactive). Besides, the inhibition was -2.67% (inactive) in test [4] and -1.9% (inactive) in test [5].

For `Nc1nnc(-c2cc3ccccc3oc2=O)s1`, the viability was 91.8% (inactive) in test [1], 91.7% (inactive) in test [2], 91.4% in test [3] (setting [6]) and 91.7% in test [3] (setting [7]). Moreover, the differential viability (reversal) in test [3] (H69AR cells + 2 uM doxorubicin) is 0.3% (inactive). For the same compound, the results for the inhibition in test [4] and in test [5] were -0.66% (inactive) and 2.38% (inactive), respectively.

As to `CCN(CC)C(=O)CSc1nnc(-c2cc(OC)cc(OC)c2)o1`, the viability is 84.1% (inactive) in test [1], 93.9% (inactive) in test [2], 91.9% in test [3] (setting [6]) and 93.9% in test [3] (setting [7]). For the same compound, the differential viability (reversal) in test [3] (H69AR cells + 2 uM doxorubicin) is 2.03% (inactive). Besides, the inhibition was -5.87% (inactive) in test [4] and 2.7% (inactive) in test [5].

As for `COc1ccccc1NC(=O)N1CCN(c2ccccc2F)CC1`, the viability in test [1] is 108% (inactive); in test [2], 93.8% (inactive); in test [3] (setting [6]), 74.3%; in test [3] (setting [7]), 93.8%. Moreover, the differential viability (reversal) in test [3] (H69AR cells + 2 uM doxorubicin) is 19.5% (inactive). Also, the inhibition is -5.87% (inactive) in test [4] and 1.11% (inactive) in test [5].

On to `CCOC(=O)C1C(=O)NC(SCC(=O)Nc2nccs2)=C(C#N)C1c1ccccc1OCC` (stereo not given), for which the viability is 76.2% (inactive) in test [1], 71.3% (inactive) in test [2], 72.3% in test [3] (setting [6]) and 71.3% in test [3] (setting [7]). The differential viability (reversal) in test [3] (H69AR cells + 2 uM doxorubicin) is -1.05% (inactive). The values for the inhibition in test [4] and in test [5] were -1.45% (inactive) and 7.78% (inactive), respectively.

As to `Cc1nc2cc(CO)ccc2n1C`, the viability in test [1] is 93.1% (inactive); in test [2] it was 98.1% (inactive); in test [3] (setting [6]) it was 89%; in test [3] (setting [7]) it was 98.1%. Further, the differential viability (reversal) in test [3] (H69AR cells + 2 uM doxorubicin) was 9.13% (inactive). Further, the inhibition in test [4] was -5.97% (inactive); in test [5], -1.9% (inactive).

On to `CCCn1c(=N)n(CCOc2ccc(OC)cc2)c2ccccc21`, for which the viability in test [1] is 91.4% (inactive); in test [2], 69.8% (inactive); in test [3] (setting [6]), 68.5%; in test [3] (setting [7]), 69.8%. Further, the differential viability (reversal) in test [3] (H69AR cells + 2 uM doxorubicin) was 1.35% (inactive). Also, the inhibition in test [4] was -6.05% (inactive); in test [5], 3.49% (inactive).

For the compound `COc1cccc(C(=O)Nc2cccc(C(=O)N3CCOCC3)c2)c1`, the viability in test [1] was 97.1% (inactive); in test [2], 90.1% (inactive); in test [3] (setting [6]), 77.1%; in test [3] (setting [7]), 90.1%. Moreover, in test [3] (H69AR cells + 2 uM doxorubicin), the differential viability (reversal) is 13% (inactive). The inhibition is -4.68% (inactive) in test [4] and 0.32% (inactive) in test [5].

Turning to `CCCn1c(SCC(=O)Nc2ccccc2C(=O)OC)nc2c1c(=O)n(C)c(=O)n2C`, the viability in test [1] is 94.9% (inactive); in test [2], 84.5% (inactive); in test [3] (setting [6]), 82.2%; in test [3] (setting [7]), 84.5%. For the same compound, in test [3] (H69AR cells + 2 uM doxorubicin), the differential viability (reversal) was 2.33% (inactive). Also, the inhibition in test [4] is -7.47% (inactive); in test [5], 3.02% (inactive).

As to `Brc1ccc(-c2nnc3sc(CN4CCC5(CC4)OCCO5)cn23)cc1`, the viability was 113% (inactive) in test [1], 95.9% (inactive) in test [2], 88.1% in test [3] (setting [6]) and 95.9% in test [3] (setting [7]). In addition, the differential viability (reversal) in test [3] (H69AR cells + 2 uM doxorubicin) is 7.72% (inactive). For the same compound, the inhibition in test [4] was -2.08% (inactive); in test [5], -2.22% (inactive).

`CCOC(=O)c1nn(-c2sc(C(=O)OC)c(C)c2C(=O)OC)cc1O`: the viability in test [1] is 105% (inactive); in test [2], 85.1% (inactive); in test [3] (setting [6]), 81.7%; in test [3] (setting [7]), 85.1%. For the same compound, the differential viability (reversal) in test [3] (H69AR cells + 2 uM doxorubicin) is 3.34% (inactive). Moreover, the inhibition in test [4] is -1.82% (inactive); in test [5], 3.33% (inactive).

`N#Cc1c(SCC(=O)N2CCOCC2)nsc1SCC(=O)N1CCOCC1`: the viability was 97.7% (inactive) in test [1], 97.2% (inactive) in test [2], 85.7% in test [3] (setting [6]) and 97.2% in test [3] (setting [7]). Moreover, the differential viability (reversal) in test [3] (H69AR cells + 2 uM doxorubicin) was 11.5% (inactive). The results for the inhibition in test [4] and in test [5] were -1.3% (inactive) and -3.02% (inactive), respectively.

In the case of `CC1CCCC(NC(=O)CN2CCN(Cc3ccc(Cl)cc3)C2=O)C1C` (stereo not given), the viability in test [1] is 108% (inactive); in test [2] it was 103% (inactive); in test [3] (setting [6]) it was 86.4%; in test [3] (setting [7]) it was 103%. The differential viability (reversal) in test [3] (H69AR cells + 2 uM doxorubicin) was 16.2% (inactive). For the same compound, the inhibition in test [4] is -1.43% (inactive); in test [5], 4.92% (inactive).
